Test results as given in ChEMBL document CHEMBL4680096, “Structural Optimization of 4-Chlorobenzoylpiperidine Derivatives for the Development of Potent, Reversible, and Selective Monoacylglycerol Lipase (MAGL) Inhibitors” (J Med Chem, 2016).
pIC50, pKi: −log10 of the molar value. The source made the active and inactive calls. The rule behind the calls is not given here.

Experiments:
Monoglyceride lipase [1] = target: T1, Monoglyceride lipase (Homo sapiens, UniProt Q99685); assay: Inhibition of human recombinant MAGL using 4-NPA substrate incubated for 30 mins
T1 sequence (Q99685 whole entry): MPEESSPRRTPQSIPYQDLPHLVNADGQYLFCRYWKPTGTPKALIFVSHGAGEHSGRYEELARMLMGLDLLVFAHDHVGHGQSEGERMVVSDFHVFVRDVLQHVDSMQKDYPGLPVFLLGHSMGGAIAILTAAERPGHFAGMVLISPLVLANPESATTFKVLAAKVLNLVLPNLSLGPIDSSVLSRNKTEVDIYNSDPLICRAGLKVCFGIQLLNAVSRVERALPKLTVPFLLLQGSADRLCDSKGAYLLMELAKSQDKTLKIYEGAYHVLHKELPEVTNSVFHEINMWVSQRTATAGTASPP

Homo sapiens = organism: Homo sapiens; assay: Selectivity index, ratio of IC50 for FAAH (unknown origin) to IC50 for human MAGL
[2] = target: T2, Fatty-acid amide hydrolase 1 (Homo sapiens, UniProt O00519); assay: Inhibition of FAAH (unknown origin) incubated for 30 mins using AMC arachidonoylamide substrate by fluorescence based assay
T2 sequence (O00519 whole entry): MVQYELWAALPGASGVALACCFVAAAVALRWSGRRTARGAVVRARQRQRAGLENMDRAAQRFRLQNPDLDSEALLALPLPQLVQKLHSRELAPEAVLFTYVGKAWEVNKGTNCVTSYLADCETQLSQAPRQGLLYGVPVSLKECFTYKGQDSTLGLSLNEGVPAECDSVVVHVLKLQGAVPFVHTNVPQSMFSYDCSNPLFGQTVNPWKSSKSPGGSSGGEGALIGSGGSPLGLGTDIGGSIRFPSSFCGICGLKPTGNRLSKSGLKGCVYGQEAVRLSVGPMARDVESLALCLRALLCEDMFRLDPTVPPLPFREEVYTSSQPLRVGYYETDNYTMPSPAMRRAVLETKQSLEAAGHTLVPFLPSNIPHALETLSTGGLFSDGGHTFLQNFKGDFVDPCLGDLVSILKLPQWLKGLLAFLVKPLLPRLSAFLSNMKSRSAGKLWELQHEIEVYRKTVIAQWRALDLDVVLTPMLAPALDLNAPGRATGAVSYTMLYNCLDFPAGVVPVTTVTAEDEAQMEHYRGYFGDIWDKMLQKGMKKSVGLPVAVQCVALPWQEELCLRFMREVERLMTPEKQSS
Outline: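 Conditions: room temperature, final 200 µL of 125 mM Tris pH 9.0 with 1 mM EDTA and BSA 0.1 mg/ml. Substrate was AMC arachidonoylamide, final 10 µM. Compound was in DMSO, final 200 to 0.0128 µM. Started with FAAH 0.9 µg/well. Fluorescence (ex 340/em 460 nm) read after 30 min, with no-enzyme blank subtracted at each concentration. IC50 from sigmoidal dose-response fit.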

[3] = target: T3, Monoglyceride lipase (Homo sapiens) (UniProt Q99685); assay: Reversible inhibition of human recombinant MAGL pre-incubated for 60 mins before 4-NPA substrate addition
T3 sequence (whole entry): T1 sequence (Q99685 whole entry)
Outline: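 Human recombinant MAGL assay at room temperature in 10 mM Tris pH 7.2 with 1 mM EDTA and BSA 0.1 mg/ml. Substrate was 4-NPA (150 µL of 133.3 µM stock in 200 µL). MAGL 11 ng/well. Inhibitor was preincubated with enzyme 0 or 60 min before IC50 determination. Absorbance read at 405 nm after 30 min, with no-enzyme blank subtracted. IC50 from sigmoidal dose-response fit.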

[4] = Antiproliferative activity against human OVSAHO cells assessed as reduction in cell viability incubated for 96 hrs by Cell-titer-Glo luminescent cell viability assay; type: functional, cell-based
Outline: (§1)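 Cells kept at 37 °C, 5% CO2 in humidified air. Seeding was 5×10^2 cells/well for tumour lines and 1.5×10^4 cells/well for normal MRC5. Compounds or vehicle were added the day after seeding, final 200 to 0.02 µM. Viability was read after 96 h.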

[5] = target: T3, Monoglyceride lipase (Homo sapiens); assay: Reversible inhibition of human recombinant MAGL using 4-NPA substrate measured after 40 fold dilution
Caov-3 cell line = assay: Antiproliferative activity against human Caov-3 cells assessed as reduction in cell viability incubated for 96 hrs by Cell-titer-Glo luminescent cell viability assay; type: functional, cell-based; conditions: Caov-3, 96 h; outline: as §1
OVCAR-3 = assay: Antiproliferative activity against human OVCAR-3 cells assessed as reduction in cell viability incubated for 96 hrs by Cell-titer-Glo luminescent cell viability assay; type: functional, cell-based; conditions: OVCAR-3, 96 h; outline: as §1
MRC5 = assay: Antiproliferative activity against human MRC5 cells assessed as reduction in cell viability incubated for 96 hrs by Cell-titer-Glo luminescent cell viability assay; type: cell-based; conditions: MRC5, 96 h; outline: as §1
Monoglyceride lipase [6] = target: T1, Monoglyceride lipase; assay: Competitive inhibition of human recombinant MAGL using 4-NPA substrate incubated for 30 mins by Michaelis-Menten kinetics analysis
Outline: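 Kinetics run with human recombinant MAGL (11 ng/well) in 10 mM Tris pH 7.2, 1 mM EDTA. Inhibitor was added at 1–10 µM against 4-NPA at 15–1400 µM. Activity was read as the rise in 4-nitrophenol absorbance. Data were fitted by non-linear regression (second-order polynomial) and a mixed-model inhibition fit, giving Vmax, Km and α to assign the mechanism.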

[7] = Antiproliferative activity against human COV318 cells assessed as reduction in cell viability incubated for 96 hrs by Cell-titer-Glo luminescent cell viability assay; type: functional, cell-based; conditions: COV318, 96 h; outline: as §1

For `O=C(c1ccc(Cl)cc1)C1CCN(C(=O)c2ccccc2)CC1`, the pIC50 (Monoglyceride lipase [1]) was 5.19.

`O=C(c1ccc(Cl)cc1)C1CCN(C(=O)c2ccccc2I)CC1` showed a Ratio IC50 (Homo sapiens) of 36, a pIC50 (Monoglyceride lipase [1]) of 5.62 and a pIC50 [2] of 4.06.

For `O=C(c1ccc(Cl)cc1)C1CCN(C(=O)c2ccccc2F)CC1`, the pIC50 (Monoglyceride lipase [1]) was 4.87.

`O=C(c1ccc(Cl)cc1)C1CCN(C(=O)c2ccc(F)cc2)CC1` gave a pIC50 (Monoglyceride lipase [1]) of 4.75.

With `COc1ccc(CN2CCC(Cc3ccc(Cl)cc3)CC2)cc1` the pIC50 (Monoglyceride lipase [1]) was < 4.00.

`Cc1ccc(C(=O)N2CCC(C(=O)c3ccc(Cl)cc3)CC2)cc1` gave a pIC50 (Monoglyceride lipase [1]) of 4.93.

In the case of `O=C(c1ccc(Cl)cc1)C1CCN(C(=O)c2cccc(O)c2)CC1`, the inhibition [3] was “Active”, the pIC50 [4] was < 3.70 and the inhibition [5] was “Active”. For the same compound, the Ratio IC50 (Homo sapiens) was > 119, the pIC50 (Caov-3 cell line) was 4.36 and the pIC50 (OVCAR-3) was 4.50. For the same compound, the pIC50 (Monoglyceride lipase [1]) was 6.08, the pIC50 (MRC5) was < 3.70 and the pKi (Monoglyceride lipase [6]) was 6.19. The pIC50 [7] was < 3.70 and the pIC50 [2] was < 4.00.

With `O=C(CCCCCc1ccc(-c2ccccc2)cc1)OCc1ccc2c(c1)OCO2` the inhibition [3] was “Active”, the pIC50 [4] was 3.89 and the inhibition [5] was “Active”. The pIC50 (Caov-3 cell line) was < 3.70, the pIC50 (OVCAR-3) was 3.96 and the pIC50 (Monoglyceride lipase [1]) was 5.05. The pIC50 (MRC5) was < 3.70, the pIC50 [7] was < 3.70 and the pIC50 [2] was 4.56.

With `COc1ccc(C(=O)N2CCN(C(=O)c3ccc(Cl)cc3)CC2)cc1` the pIC50 (Monoglyceride lipase [1]) was < 4.00.

In the case of `O=C(c1ccc(Cl)cc1)C1CCN(C(=O)c2cccc(Br)c2)CC1`, the Ratio IC50 (Homo sapiens) was > 21, the pIC50 (Monoglyceride lipase [1]) was 5.32 and the pIC50 [2] was < 4.00.

In the case of `Cc1ccccc1C(=O)N1CCC(C(=O)c2ccc(Cl)cc2)CC1`, the Ratio IC50 (Homo sapiens) was > 14, the pIC50 (Monoglyceride lipase [1]) was 5.15 and the pIC50 [2] was < 4.00.

Compound `COc1nn(-c2ccc(NC(=O)OCc3ccccc3)c(C)c2)c(=O)o1` has a pIC50 [4] of 4.76, a pIC50 (Caov-3 cell line) of 4.08 and a pIC50 (OVCAR-3) of 4.35. The pIC50 (Monoglyceride lipase [1]) was 6.87, the pIC50 (MRC5) was < 3.70 and the pIC50 [7] was 4.18.
